Reference: paper PMC5551398 (Biochemistry, 2017)
Blank lines part the entries; values can stand above or below the molecule they belong to. Bridge positions count the residues as written; N and C are the ends. Primed or numbered codes have the meaning given here. Ends that are not written are not given here. Peptide text beside a SMILES is read from it. * marks the point of attachment. FITC = O=C1OC2(c3ccc(O)cc3Oc3cc(O)ccc32)c2ccc(NC(=S)*)cc21; Biotin = O=C1N[C@H]2[C@H](CS[C@H]2CCCCC(=O)*)N1; FITC′ = fluorescein isothiocyanate label; Ahx = NCCCCCC(=O)O

Columns and labels:
MBP-CTR ECD = biological target: T1, MBP-CTR ECD (Homo sapiens, UniProt P30988); assay: Competition AlphaLISA peptide-binding assay
T1 sequence (P30988 36-151): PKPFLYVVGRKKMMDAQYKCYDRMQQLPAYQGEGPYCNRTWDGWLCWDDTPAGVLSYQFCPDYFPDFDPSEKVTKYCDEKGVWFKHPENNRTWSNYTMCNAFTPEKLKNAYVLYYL
Method in brief: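 Binding by AlphaLISA competition. MBP-CTR ECD from transfected HEK293T cells (150 nM) was mixed with 150 nM biotinylated sCT and competitor peptide. Luminescence read at 680/615 nm. Three independent experiments, duplicate samples.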

[1] = biological target: T2, MBP-CTR ECD (hCTR.36-151) (Homo sapiens, UniProt P30988); assay: FP saturation peptide-binding assay, MBP-CTR ECD WT
T2 sequence (P30988 36-151): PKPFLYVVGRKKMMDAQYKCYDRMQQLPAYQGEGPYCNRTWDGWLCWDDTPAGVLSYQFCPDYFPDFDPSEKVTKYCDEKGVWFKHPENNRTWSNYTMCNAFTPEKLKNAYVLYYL
Method in brief: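 MBP-CTR ECD was produced in HEK293S GnTI− cells and left untreated, digested with Endo H (4 µl of 500 U/µl, GlycoBuffer 3, 22°C, 30 min), or given heat-inactivated Endo H (75°C, 10 min). Digests were serially diluted (top 3 µM) and titrated against 10 nM FITC-AC413(6-25) Y25P, 1 h, dark, room temperature, HEPES pH 7.4 buffer. Anisotropy corrected for intensity quenching. Duplicate samples.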

[2] = biological target: T3, MBP-hCTR.36-151-H6 produced in HEK293T cells (human, UniProt P30988-2 36-151, complex N-glycans at N73, N125, N130); assay: AlphaScreen or HTRF
T3 sequence (looked up): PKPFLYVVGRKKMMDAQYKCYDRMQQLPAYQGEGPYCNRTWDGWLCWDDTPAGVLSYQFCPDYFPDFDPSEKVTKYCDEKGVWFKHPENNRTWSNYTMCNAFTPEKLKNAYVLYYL

[3] = biological target: T4, MBP-CTR ECD-H6 produced in E. coli (human, UniProt P30988-2 36-151); assay: fluorescence polarisation
T4 sequence (looked up): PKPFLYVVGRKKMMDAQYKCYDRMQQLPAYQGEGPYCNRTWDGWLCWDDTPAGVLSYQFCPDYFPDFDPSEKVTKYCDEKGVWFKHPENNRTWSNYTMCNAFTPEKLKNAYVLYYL

[4] = biological target: T3, MBP-hCTR.36-151-H6 produced in HEK293T …; assay: fluorescence polarisation
[5] = biological target: T5, MBP-hCTR.36-151-H6 produced in HEK293S GnTI- cells (human, UniProt P30988-2 36-151, core N-glycans (Man5GlcNAc2) at N73, N125, N130); assay: fluorescence polarisation
T5 sequence (looked up): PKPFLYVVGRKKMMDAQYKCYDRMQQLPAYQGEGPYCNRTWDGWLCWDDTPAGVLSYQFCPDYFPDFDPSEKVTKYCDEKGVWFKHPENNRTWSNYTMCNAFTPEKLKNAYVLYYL

[6] = biological target: T6, MBP-free H6-CTR ECD (residues 32-140) (human, UniProt P30988-2 32-140); assay: ITC
T6 sequence (looked up): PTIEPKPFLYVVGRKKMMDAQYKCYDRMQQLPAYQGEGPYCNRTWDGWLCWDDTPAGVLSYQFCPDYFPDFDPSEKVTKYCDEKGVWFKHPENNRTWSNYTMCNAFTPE

[7] = biological target: T3, MBP-hCTR.36-151-H6 produced in HEK293T …; assay: AlphaScreen or HTRF; remark: listed apart in the source
[8] = biological target: T3, MBP-hCTR.36-151-H6 produced in HEK293T …; assay: fluorescence polarisation; remark: listed apart in the source
[9] = biological target: T3, MBP-hCTR.36-151-H6 produced in HEK293T …; assay: fluorescence polarisation; remark: listed apart in the source
[10] = biological target: T7, MBP-RAMP2-(GS)5-CTR ECD-H6 produced in E. coli (human, UniProt O60895 55-140; P30988-2 36-151); assay: fluorescence polarisation
T7 chain: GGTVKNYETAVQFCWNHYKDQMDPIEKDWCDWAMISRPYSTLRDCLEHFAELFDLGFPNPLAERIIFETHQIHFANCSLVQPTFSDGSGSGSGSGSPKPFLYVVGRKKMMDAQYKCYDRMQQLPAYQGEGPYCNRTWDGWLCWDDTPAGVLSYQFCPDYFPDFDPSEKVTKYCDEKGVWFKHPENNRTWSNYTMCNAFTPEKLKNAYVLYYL

[11] = biological target: T3, MBP-hCTR.36-151-H6 produced in HEK293T …; assay: fluorescence polarisation; remark: listed apart in the source

- IC50 (MBP-CTR ECD): 47.9 nM
- Kd [1]: 115 nM
Molecule: CC(C)C[C@H](NC(=O)[C@H](CCCNC(=N)N)NC(=O)[C@@H](NC(=O)[C@H](CC(C)C)NC(=O)[C@H](Cc1ccccc1)NC(=O)[C@H](CC(N)=O)NC(=O)[C@H](C)NC(=O)CCCCCNC(=S)Nc1ccc2c(c1)C(=O)OC21c2ccc(O)cc2Oc2cc(O)ccc21)C(C)C)C(=O)N[C@@H](CCC(N)=O)C(=O)N[C@H](C(=O)N[C@@H](Cc1ccc(O)cc1)C(=O)N1CCC[C@H]1C(=O)N[C@@H](CCCNC(=N)N)C(=O)N[C@H](C(=O)N[C@@H](CC(N)=O)C(=O)N[C@H](C(=O)NCC(=O)N[C@@H](C)C(=O)N[C@@H](CC(N)=O)C(=O)N[C@H](C(=O)N1CCC[C@H]1C(N)=O)[C@@H](C)O)C(C)C)[C@@H](C)O)[C@@H](C)O [FITC-AC413(6-25) Y25P] ({FITC-Ahx}-ANFLVRLQTYPRTNVGANTP-NH2)

- IC50 (MBP-CTR ECD): 708 nM
Molecule: ANFLVRLQTYPRTNVGANTP-NH2 [AC413(6-25) Y25P, reference compound]

- binding result [2]: binds
B1: Biotin-sCT C1A/C7A (peptide)
peptide: Biotin-ASNLSTAVLGKLSQELHKLQTYPRTNTGSGTP-NH2
SMILES: CC(C)C[C@H](NC(=O)[C@H](CCCCN)NC(=O)CNC(=O)[C@H](CC(C)C)NC(=O)[C@@H](NC(=O)[C@H](C)NC(=O)[C@@H](NC(=O)[C@H](CO)NC(=O)[C@H](CC(C)C)NC(=O)[C@H](CC(N)=O)NC(=O)[C@H](CO)NC(=O)[C@H](C)NC(=O)CCCC[C@@H]1SC[C@@H]2NC(=O)N[C@@H]21)[C@@H](C)O)C(C)C)C(=O)N[C@@H](CO)C(=O)N[C@@H](CCC(N)=O)C(=O)N[C@@H](CCC(=O)O)C(=O)N[C@@H](CC(C)C)C(=O)N[C@@H](Cc1c[nH]cn1)C(=O)N[C@@H](CCCCN)C(=O)N[C@@H](CC(C)C)C(=O)N[C@@H](CCC(N)=O)C(=O)N[C@H](C(=O)N[C@@H](Cc1ccc(O)cc1)C(=O)N1CCC[C@H]1C(=O)N[C@@H](CCCNC(=N)N)C(=O)N[C@H](C(=O)N[C@@H](CC(N)=O)C(=O)N[C@H](C(=O)NCC(=O)N[C@@H](CO)C(=O)NCC(=O)N[C@H](C(=O)N1CCC[C@H]1C(N)=O)[C@@H](C)O)[C@@H](C)O)[C@@H](C)O)[C@@H](C)O

- Ki [3]: ~25000 nM
- Ki [4]: ~3000 nM
- Ki [5]: ~3000 nM
- Kd [6]: 16000 nM
- dH [6]: -24.2 kcal/mol
- stoichiometry N [6]: 1.17
Molecule: VLGKLSQELHKLQTYPRTNTGSGTP-NH2 [sCT(8-32)]

- Kd [6]: 35000 nM
Molecule: CSNLSTCVLGKLSQELHKLQTYPRTNTGSGTP-NH2 (disulfide 1-7) [sCT(1-32)]

- pIC50 [7]: 7.32
- Kd [8]: 115 nM
- pKD [9]: 6.94
- IC50 [2]: 47.9 nM
Molecule: {FITC′-Ahx}-ANFLVRLQTYPRTNVGANTP-NH2 [FITC-Ahx (aminohexanoic acid)-AC413(6-25) Y25P]

- Kd [10]: 4570 nM
Molecule: {FITC-Ahx}-ANFLVRLQTYPRTNVGANTY-NH2 [FITC-Ahx-AC413(6-25)]

- pIC50 [7]: 6.15
- pKI [11]: 6.2
- Ki [4]: 631 nM
Molecule: ANFLVRLQTYPRTNVGANTP-NH2 [AC413(6-25) Y25P]
